Results reported in ChEMBL document CHEMBL1157933, “The anti-cancer, anti-inflammatory and tuberculostatic activities of a series of 6,7-substituted-5,8-quinolinequinones” (Bioorg Med Chem, 2010).
Values after ≈ are worked out from the molar mass of the structure shown.

System: Mycobacterium tuberculosis
Assay: Antitubercular activity against Mycobacterium bovis BCG after 7 days by alamar blue assay
Type: functional
Conditions: variant bovis BCG, 168 h
Summary of the method: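 Frozen BCG stock thawed, lightly sonicated, diluted in Dubos broth/OADC to 4 × 10^4 bacteria/well; compounds at varied concentrations in PBS/2.5-5% DMSO, 37 °C for 7 days, then Alamar Blue 24 h. Ethambutol control; triplicate.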

SMILES	MIC [µg/mL]
CNC1=C(SC)C(=O)c2ncccc2C1=O	12.5 (≈ 53.4 µM)
O=C1C(Sc2ccccc2)=C(Sc2ccccc2)C(=O)c2ncccc21	> 50
Oc1c(Sc2ccccc2)c(Sc2ccccc2)c(O)c2ncccc12	25 (≈ 66.2 µM)
O=C1C(NCCBr)=C(Cl)C(=O)c2ncccc21	3.13 (≈ 9.92 µM)
Cc1ccc2c(n1)C(=O)C(Cl)=C(Cl)C2=O	6.3 (≈ 26 µM)
O=C1C2=C(NCCS2)C(=O)c2ncccc21	6.3 (≈ 27.1 µM)
CSC1=C(N)C(=O)c2cccnc2C1=O	6.3 (≈ 28.6 µM)
CNC1=C([S+](C)[O-])C(=O)c2cccnc2C1=O (stereo unspecified)	> 50
Cc1ccc2c(n1)C(=O)C(Cl)=C(NCCBr)C2=O	12.5 (≈ 37.9 µM)
C[S+]([O-])C1=C(N)C(=O)c2cccnc2C1=O (stereo unspecified)	1.56 (≈ 6.6 µM)
CNC1=C(Cl)C(=O)c2ncccc2C1=O	12.5 (≈ 56.1 µM)
O=C1C(Cl)=C(NCCBr)C(=O)c2ncccc21	6.3 (≈ 20 µM)
CNC1=C([S+](C)[O-])C(=O)c2ncccc2C1=O (stereo unspecified)	25 (≈ 99.9 µM)
CNC1=C(Sc2ccccc2)C(=O)c2ncccc2C1=O	12.5 (≈ 42.2 µM)
O=C1C(NC(c2ccccc2)c2ccccc2)=C(Cl)C(=O)c2ncccc21	6.3 (≈ 16.8 µM)
O=C1c2cccnc2C(=O)C2SCCNC12 (stereo unspecified)	6.3 (≈ 26.9 µM)
O=C1C(NCCCl)=C(Cl)C(=O)c2ncccc21	6.3 (≈ 23.2 µM)
Cc1ccc(S(=O)(=O)C2=C(S(=O)(=O)c3ccc(C)cc3)C(=O)c3ncccc3C2=O)cc1	6.3 (≈ 13.5 µM)
Cc1ccc2c(n1)C(=O)C(NCCBr)=C(Cl)C2=O	12.5 (≈ 37.9 µM)
O=C1C(Cl)=C(NCCCl)C(=O)c2ncccc21	12.5 (≈ 46.1 µM)
CNC1=C(SC)C(=O)c2cccnc2C1=O	> 50
Cc1ccc(S(=O)(=O)C2=C(Cl)C(=O)c3ncccc3C2=O)cc1	> 50
CS(=O)(=O)C1=C(N)C(=O)c2cccnc2C1=O	25 (≈ 99.1 µM)
CNC1=C(Cl)C(=O)c2cccnc2C1=O	12.5 (≈ 56.1 µM)
CSC1=C(SC)C(=O)c2ncccc2C1=O	6.3 (≈ 25.1 µM)
CNC1=C(Sc2ccccc2)C(=O)c2cccnc2C1=O	12.5 (≈ 42.2 µM)
